{"source": "ChEMBL document CHEMBL3244396", "about": "“Synthesis and antileukemic activity of 5-substituted 2,3-dihydro-6,7-bis(hydroxymethyl)-1H-pyrrolizine diesters” (J Med Chem, 1977)", "key": {"[1]": {"tested_on": "P388", "assay": "Antitumor activity against mouse P388 cells allografted in female CDF1 mouse assessed as disease cures by measuring 30-days host survival at 100 mg/kg, ip administered daily for 9 days as Klucel suspension starting 24 hrs after tumor inoculation relative to control", "type": "functional", "conditions": "route intraperitoneal", "outline": "(§1)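 P388 leukemia given as an ascitic fluid cell inoculum, ip, to mice of the strain and sex in each line. Nine daily ip doses were given in a Klucel (hydroxypropylcellulose) suspension, starting 24 h after inoculation. Read-out is median survival time as %T/C, with >125 taken as significant; a \"cure\" means 30-day survival.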"}, "[2]": {"assay": "Cytotoxicity against human 9KB cells treated as ethanol solution", "type": "functional", "conditions": "read-out: ED50 (the source's name)", "outline": "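Compound applied as an ethanol solution; activity read out as ED50 under the general screening protocol.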"}, "[3]": {"tested_on": "P388", "assay": "Antitumor activity against mouse P388 cells allografted in female CDF1 mouse assessed as change in body weight at 50 mg/kg, ip administered daily for 9 days as Klucel suspension starting 24 hrs after tumor inoculation", "type": "functional", "conditions": "route intraperitoneal", "outline": "(§2)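 Ascitic fluid carrying P388 cells was inoculated ip. Compound was given ip in nine daily doses, starting 24 h after inoculation, in Klucel (hydroxypropylcellulose) suspension or in saline with Tween-80. Body-weight difference (treated minus control) was recorded on day 5. Survival was scored as %T/C of median survival time, and 30-day survival counted as cure.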"}, "[4]": {"tested_on": "P388", "assay": "Antitumor activity against mouse P388 cells allografted in female CDF1 mouse assessed as change in body weight at 25 mg/kg, ip administered daily for 9 days as Klucel suspension starting 24 hrs after tumor inoculation", "type": "functional", "conditions": "route intraperitoneal", "outline": "as §2"}, "[5]": {"tested_on": "P388", "assay": "Antitumor activity against mouse P388 cells allografted in female CDF1 mouse assessed as disease cures by measuring 30-days host survival at 25 mg/kg, ip administered daily for 9 days as Klucel suspension starting 24 hrs after tumor inoculation relative to control", "type": "functional", "conditions": "route intraperitoneal", "outline": "as §1"}, "[6]": {"tested_on": "Mus musculus", "assay": "Toxicity in female CDF1 mouse allografted with mouse P388 cells assessed as animal survival at 100 mg/kg, ip administered daily for 9 days as Klucel suspension starting 24 hrs after tumor inoculation", "type": "organism-based", "set-up": "dose 100 mg/kg, route intraperitoneal", "conditions": "in vivo", "outline": "(§3)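 P-388 leukemia ascitic fluid inoculated ip. Compound given ip as a suspension in Klucel (hydroxypropylcellulose), once daily for nine doses beginning 24 h post-inoculation. Acute toxicity assessed as toxicity-day survivors per group. Survival was followed up to 30 days, with 30-day survival counted as \"cure\". Follows NCI screening protocols.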"}, "[7]": {"tested_on": "P388", "assay": "Antitumor activity against mouse P388 cells allografted in female CDF1 mouse assessed as change in body weight at 100 mg/kg, ip administered daily for 9 days as Klucel suspension starting 24 hrs after tumor inoculation", "type": "functional", "conditions": "route intraperitoneal", "outline": "as §2"}, "[8]": {"tested_on": "L1210", "assay": "Antileukemic activity against mouse L1210 cells allografted in female BDF1 mouse assessed as change in body weight at 200 mg/kg, ip administered daily for 9 days as Klucel suspension starting 24 hrs after tumor inoculation", "type": "functional", "conditions": "route intraperitoneal", "outline": "(§4)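 Ascitic fluid carrying L1210 cells was inoculated ip. Compound was given ip as a Klucel (hydroxypropylcellulose) suspension in nine daily doses, starting 24 h after inoculation. Body-weight difference (treated minus control) was recorded on day 5. Survival was scored as %T/C of mean survival time.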"}, "[9]": {"tested_on": "Mus musculus", "assay": "Toxicity in female CDF1 mouse allografted with mouse P388 cells assessed as animal survival at 50 mg/kg, ip administered daily for 9 days as Klucel suspension starting 24 hrs after tumor inoculation", "type": "organism-based", "set-up": "dose 50 mg/kg, route intraperitoneal", "conditions": "in vivo", "outline": "as §3"}, "[10]": {"tested_on": "Mus musculus", "assay": "Toxicity in female BDF1 mouse allografted with mouse L1210 cells assessed as animal survival at 200 mg/kg, ip administered daily for 9 days as Klucel suspension starting 24 hrs after tumor inoculation measured on fifth day", "type": "organism-based", "set-up": "dose 200 mg/kg, route intraperitoneal", "conditions": "in vivo", "outline": "(§5)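 L1210 leukemia passaged as ascitic fluid and inoculated ip. Test agent given ip as a Klucel (hydroxypropylcellulose) suspension, nine daily doses starting 24 h after tumor inoculation. Acute toxicity read as toxicity-day survivors per group (out of 6), recorded on day 5. Animal weight difference T − C was also recorded. Follows NCI screening protocols.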"}, "[11]": {"tested_on": "Mus musculus", "assay": "Toxicity in female BDF1 mouse allografted with mouse L1210 cells assessed as animal survival at 50 mg/kg, ip administered daily for 9 days as Klucel suspension starting 24 hrs after tumor inoculation measured on fifth day", "type": "organism-based", "set-up": "dose 50 mg/kg, route intraperitoneal", "conditions": "in vivo", "outline": "as §5"}, "[12]": {"tested_on": "L1210", "assay": "Antileukemic activity against mouse L1210 cells allografted in female BDF1 mouse assessed as host mean survival time at 100 mg/kg, ip administered daily for 9 days as Klucel suspension starting 24 hrs after tumor inoculation relative to control", "type": "functional", "conditions": "route intraperitoneal", "outline": "(§6)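 L1210 leukemia given as an ascitic fluid cell inoculum, ip, to mice of the strain and sex in each line. Test material was given ip for nine daily doses starting 24 h after inoculation, in a Klucel (hydroxypropylcellulose) suspension. Read-out is mean survival time as %T/C versus controls, with >125 taken as significant.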"}, "[13]": {"tested_on": "L1210", "assay": "Antileukemic activity against mouse L1210 cells allografted in female BDF1 mouse assessed as change in body weight at 100 mg/kg, ip administered daily for 9 days as Klucel suspension starting 24 hrs after tumor inoculation", "type": "functional", "conditions": "route intraperitoneal", "outline": "as §4"}, "[14]": {"tested_on": "L1210", "assay": "Antileukemic activity against mouse L1210 cells allografted in female BDF1 mouse assessed as host mean survival time at 50 mg/kg, ip administered daily for 9 days as Klucel suspension starting 24 hrs after tumor inoculation relative to control", "type": "functional", "conditions": "route intraperitoneal", "outline": "as §6"}, "[15]": {"tested_on": "P388", "assay": "Antitumor activity against mouse P388 cells allografted in female CDF1 mouse assessed as change in body weight at 12.5 mg/kg, ip administered daily for 9 days as Klucel suspension starting 24 hrs after tumor inoculation", "type": "functional", "conditions": "route intraperitoneal", "outline": "as §2"}, "[16]": {"tested_on": "L1210", "assay": "Antileukemic activity against mouse L1210 cells allografted in female BDF1 mouse assessed as change in body weight at 50 mg/kg, ip administered daily for 9 days as Klucel suspension starting 24 hrs after tumor inoculation", "type": "functional", "conditions": "route intraperitoneal", "outline": "as §4"}, "[17]": {"tested_on": "P388", "assay": "Antitumor activity against mouse P388 cells allografted in female CDF1 mouse assessed as disease cures by measuring 30-days host survival at 50 mg/kg, ip administered daily for 9 days as Klucel suspension starting 24 hrs after tumor inoculation relative to control", "type": "functional", "conditions": "route intraperitoneal", "outline": "as §1"}, "[18]": {"tested_on": "P388", "assay": "Antitumor activity against mouse P388 cells allografted in female CDF1 mouse assessed as change in body weight at 200 mg/kg, ip administered daily for 9 days as Klucel suspension starting 24 hrs after tumor inoculation", "type": "functional", "conditions": "route intraperitoneal", "outline": "as §2"}, "[19]": {"tested_on": "P388", "assay": "Antitumor activity against mouse P388 cells allografted in female CDF1 mouse assessed as disease cures by measuring 30-days host survival at 12.5 mg/kg, ip administered daily for 9 days as Klucel suspension starting 24 hrs after tumor inoculation relative to control", "type": "functional", "conditions": "route intraperitoneal", "outline": "as §1"}, "[20]": {"tested_on": "P388", "assay": "Antitumor activity against mouse P388 cells allografted in female CDF1 mouse assessed as disease cures by measuring 30-days host survival at 200 mg/kg, ip administered daily for 9 days as Klucel suspension starting 24 hrs after tumor inoculation relative to control", "type": "functional", "conditions": "route intraperitoneal", "outline": "as §1"}, "[21]": {"tested_on": "Mus musculus", "assay": "Toxicity in female CDF1 mouse allografted with mouse P388 cells assessed as animal survival at 25 mg/kg, ip administered daily for 9 days as Klucel suspension starting 24 hrs after tumor inoculation", "type": "organism-based", "set-up": "dose 25 mg/kg, route intraperitoneal", "conditions": "in vivo", "outline": "as §3"}, "[22]": {"tested_on": "L1210", "assay": "Antileukemic activity against mouse L1210 cells allografted in female BDF1 mouse assessed as host mean survival time at 200 mg/kg, ip administered daily for 9 days as Klucel suspension starting 24 hrs after tumor inoculation relative to control", "type": "functional", "conditions": "route intraperitoneal", "outline": "as §6"}, "[23]": {"tested_on": "Mus musculus", "assay": "Toxicity in female CDF1 mouse allografted with mouse P388 cells assessed as animal survival at 12.5 mg/kg, ip administered daily for 9 days as Klucel suspension starting 24 hrs after tumor inoculation", "type": "organism-based", "set-up": "dose 12.5 mg/kg, route intraperitoneal", "conditions": "in vivo", "outline": "as §3"}}}
{"smiles": "CNC(=O)OCc1c(COC(=O)NC)c(-c2ccc(OC)cc2)n2c1CCC2", "values": [{"measurement": "T/C", "setting": "[1]", "result": 129, "unit": "%"}, {"measurement": "EC50", "setting": "[2]", "result": 21, "unit": "µg/mL"}, {"measurement": "Activity", "setting": "[3]", "result": -4, "unit": "g"}, {"measurement": "Activity", "setting": "[4]", "result": -3.3, "unit": "g"}, {"measurement": "T/C", "setting": "[5]", "result": 132, "unit": "%"}, {"measurement": "Activity", "setting": "[6]", "result": "Non-toxic"}, {"measurement": "Activity", "setting": "[7]", "result": -3.7, "unit": "g"}, {"measurement": "Activity", "setting": "[8]", "result": -5, "unit": "g"}, {"measurement": "Activity", "setting": "[9]", "result": "Non-toxic"}, {"measurement": "Activity", "setting": "[10]", "result": "Non-toxic"}, {"measurement": "Activity", "setting": "[11]", "result": "Non-toxic"}, {"measurement": "T/C", "setting": "[12]", "result": 117, "unit": "%"}, {"measurement": "Activity", "setting": "[13]", "result": -4.8, "unit": "g"}, {"measurement": "T/C", "setting": "[14]", "result": 109, "unit": "%"}, {"measurement": "Activity", "setting": "[15]", "result": -3.2, "unit": "g"}, {"measurement": "Activity", "setting": "[16]", "result": -2.3, "unit": "g"}, {"measurement": "T/C", "setting": "[17]", "result": 131, "unit": "%"}, {"measurement": "Activity", "setting": "[18]", "result": -3.6, "unit": "g"}, {"measurement": "T/C", "setting": "[19]", "result": 132, "unit": "%"}, {"measurement": "T/C", "setting": "[20]", "result": 55, "unit": "%"}, {"measurement": "Activity", "setting": "[21]", "result": "Non-toxic"}, {"measurement": "T/C", "setting": "[22]", "result": 98, "unit": "%"}, {"measurement": "Activity", "setting": "[23]", "result": "Non-toxic"}]}
